Measurements from article PMC10582660 (Clinical and Translational Science, 2023).

Target: T1, OCT1 (Homo sapiens, UniProt O15245)
T1 sequence (O15245 1-554): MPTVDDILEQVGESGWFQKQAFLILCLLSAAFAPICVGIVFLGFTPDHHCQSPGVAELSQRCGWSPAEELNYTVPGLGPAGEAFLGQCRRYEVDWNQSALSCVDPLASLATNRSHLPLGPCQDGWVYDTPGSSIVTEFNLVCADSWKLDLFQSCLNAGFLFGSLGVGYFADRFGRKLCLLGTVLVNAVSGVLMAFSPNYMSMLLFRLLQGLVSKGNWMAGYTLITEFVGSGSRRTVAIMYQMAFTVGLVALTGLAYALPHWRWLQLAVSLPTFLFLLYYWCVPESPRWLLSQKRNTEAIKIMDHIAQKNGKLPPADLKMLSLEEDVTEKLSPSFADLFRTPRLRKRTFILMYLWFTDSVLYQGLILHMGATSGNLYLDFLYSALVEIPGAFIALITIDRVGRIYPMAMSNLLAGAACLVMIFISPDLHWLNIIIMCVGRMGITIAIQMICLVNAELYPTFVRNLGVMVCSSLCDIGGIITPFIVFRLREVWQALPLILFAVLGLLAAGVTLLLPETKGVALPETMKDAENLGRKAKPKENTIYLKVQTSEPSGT
Assay: Raloxifene as a substrate for uptake transporters
Format: in vitro ADME
Conditions: raloxifene 1, 10 μM, 2, 20 min, two‐fold cutoff
Outline: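 Uptake of test compound (1 and 10 μM, 2 and 20 min) measured in transporter-expressing HEK293 or MDCKII cells or inside-out membrane vesicles. Run with positive-control probe substrates and inhibitors, plus empty-vector or untransfected control cells. Fold-accumulation relative to control cells judged against a two-fold cutoff for substrate status.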

Structure (SMILES): O=C(c1ccc(OCCN2CCCCC2)cc1)c1c(-c2ccc(O)cc2)sc2cc(O)ccc12 [Raloxifene, raloxifene, reference compound]
- fold‐accumulation: 1.13–1.52
